Experimental data reported in the M2OR odorant receptor database.
Changes are numbered by the printed parent chain.

molecular target: T1, OR1A2 (Homo sapiens) (UniProt Q9Y585); settings: stereoisomer not certain
T1 sequence (whole entry): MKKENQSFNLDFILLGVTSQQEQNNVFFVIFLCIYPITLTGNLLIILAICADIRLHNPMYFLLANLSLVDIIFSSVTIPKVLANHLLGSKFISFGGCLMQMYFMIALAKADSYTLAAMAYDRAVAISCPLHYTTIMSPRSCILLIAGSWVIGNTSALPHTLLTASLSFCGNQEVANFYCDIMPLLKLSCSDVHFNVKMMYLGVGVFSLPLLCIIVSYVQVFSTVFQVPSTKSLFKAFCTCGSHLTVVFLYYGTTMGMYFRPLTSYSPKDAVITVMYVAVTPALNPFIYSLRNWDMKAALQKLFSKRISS
Outline: (§1)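 Each receptor–molecule pair is labelled responsive or non-responsive (inactive) according to whether the original authors judged the measured signal statistically different from baseline. The data were taken from the main text and supplementary material of published papers and checked for typos and inconsistencies. Assay methods differed by source, with transient luciferase assays in mammalian cell lines being common.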

Odorant receptor agonist call, inactive:
CCCCC=CC=CC=O
CC(=O)OCCC(C)C
CCc1cnccn1
CC(C)=CCCC(C)=CC#N
CC1=C(O)C(=O)C(C)O1 (centres undefined)
CCCCCCC=CCCC=O
CCCCCCCC(=O)[O-].[H+]
CCCCCCCCC(=O)O
CCCCCCC=CC=O
CCCCCC(S)C(C)CO (centres undefined)
CC(C)=CCCC(C)CC(=O)O (centres undefined)
C=CC(O)CCCCC (centres undefined)
CCCC(C)C=O (centres undefined)
CC1CCC(C(C)C)C(=O)C1 (centres undefined)
CCCCCO
CC(=O)CCc1ccc(O)cc1
CCCC(S)CCOC(C)=O (centres undefined)
Cc1cnc(C)c(C)n1
C=CC(C)=CCC=C(C)CCC=C(C)C
CC1=C(O)C(=O)OC1C (centres undefined)
CCC(C)c1nccnc1OC (centres undefined)
Cc1cnccn1
CCCCC(=O)O
CCCCCCCO
CCCCS
CC1=NC(C)C(C)S1 (centres undefined)
COc1ccccc1
CC(=O)c1c(C)c([N+](=O)[O-])c(C(C)(C)C)c([N+](=O)[O-])c1C
CCC1OC(C)=C(O)C1=O (centres undefined)
CCC1OC(=O)C(O)=C1C (centres undefined)

Odorant receptor agonist call, active:
C=C(C)C1CC=C(C)C(O)C1 (centres undefined)
CC(=O)C=CC1C(C)=CCCC1(C)C (centres undefined)
CCCCC(S)C(C)CO (centres undefined)
CC(C)=CCCC(C)CCO (centres undefined)
CCC=CCCCCCC=O
CCCCCC=CC=CC=O

system: T2, OR1A2 G256C W293C; settings: stereoisomer not certain
T2 sequence (whole entry): T1 sequence (whole entry) with G256C, W293C
Outline: as §1

Odorant receptor agonist call, inactive:
CC1=C(O)C(=O)C(C)O1 (centres undefined)
CCCCCCC=CCCC=O
CCCC(S)CCOC(C)=O (centres undefined)
Cc1cnc(C)c(C)n1
CC1=C(O)C(=O)OC1C (centres undefined)
CC1=NC(C)C(C)S1 (centres undefined)
CCC1OC(C)=C(O)C1=O (centres undefined)
CCC1OC(=O)C(O)=C1C (centres undefined)
